Assay results: ChEMBL document CHEMBL1275382, “Synthesis and SAR studies of chiral non-racemic dexoxadrol analogues as uncompetitive NMDA receptor antagonists” (Bioorg Med Chem, 2010)

Assays:
[1] = target: Sigma non-opioid intracellular receptor 1 (Homo sapiens, UniProt Q99720); test: Binding affinity to sigma1 receptor
Procedure, shortened: (§1)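 Radioligand competition binding with at least six test-compound concentrations, each run in triplicate. Incubations were stopped by rapid filtration through filters presoaked 2 h in 0.5% aqueous polyethylenimine, and bound radioactivity was counted by solid scintillation. IC50 came from non-linear regression and Ki from the Cheng–Prusoff equation. Values are mean ± SEM of three independent experiments.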

[2] = Binding affinity to NMDA receptor ifenprodil binding site; procedure, shortened: as §1
[3] = Binding affinity to sigma2 receptor; procedure, shortened: as §1

Sigma non-opioid intracellular receptor 1, sequence (Q99720 whole entry): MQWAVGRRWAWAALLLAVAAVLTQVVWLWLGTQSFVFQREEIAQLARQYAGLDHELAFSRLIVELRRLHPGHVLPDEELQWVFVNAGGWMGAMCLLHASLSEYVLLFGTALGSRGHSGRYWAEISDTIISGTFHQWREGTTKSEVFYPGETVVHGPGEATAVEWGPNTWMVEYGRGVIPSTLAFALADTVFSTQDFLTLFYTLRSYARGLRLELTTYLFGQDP

| Structure (SMILES) | Ki [1] | Ki [2] | Ki [3] |
| --- | --- | --- | --- |
| FC1(F)CCNC(C2COC(c3ccccc3)(c3ccccc3)O2)C1 (racemic) | > 800 nM | > 1000 nM | > 1000 nM |
| O=C1CCNC(C2COC(c3ccccc3)(c3ccccc3)O2)C1 (racemic) | > 800 nM | > 1000 nM | > 1000 nM |
| c1ccc(C2(c3ccccc3)OCC(C3CCCCN3)O2)cc1 (racemic) [DIOXADROL] | > 800 nM | > 1000 nM | > 1000 nM |

Next, values leading:

| Ki [1] | Ki [2] | Ki [3] | Structure (SMILES) |
| --- | --- | --- | --- |
| > 800 nM | > 1000 nM | > 1000 nM | FC1CCNC(C2COC(c3ccccc3)(c3ccccc3)O2)C1 (racemic) |
| > 800 nM | > 1000 nM | > 1000 nM | OC1CCNC(C2COC(c3ccccc3)(c3ccccc3)O2)C1 (racemic) |
